In ChEMBL document CHEMBL1933058, “5-(2-amino-pyrimidin-4-yl)-1H-pyrrole and 2-(2-amino-pyrimidin-4-yl)-1,5,6,7-tetrahydro-pyrrolo[3,2-c]pyridin-4-one derivatives as new classes of selective and orally available Polo-like kinase 1 inhibitors” (Bioorg Med Chem Lett, 2012):
In brackets after ≈: the same amount, converted by molar mass. Activity calls are given as the source filed them. The calls are words filed in the database; no cut-off is given here.

What was measured:
[1] = Apparent permeability of the compound by PAMPA; assay type: ADME
[2] = Antiproliferative activity against human SUP-M2 cells; assay type: functional, cell-based
A2780 [3] = assay: Induction of apoptosis in human A2780 cells assessed as caspase3 activation at 5 uM after 24 hrs by Western blotting analysis; assay type: functional, cell-based
Outline: (§1)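 A2780 cells were treated for 24 h at 0.05, 0.5 and 5 µM, with nocodazole as positive control. Lysates were immunoblotted for pSer10 histone H3, pThr199 nucleophosmin, cyclin B1, cyclin A, PARP cleavage and caspase 3 activation.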

[4] = Terminal half life in Nu/Nu Balb Harlan mouse at 10 mg/kg, po; assay type: ADME, organism-based; set-up: dose 10 mg/kg, route oral; conditions: in vivo, read-out: beta t1/2 (converted)
[5] = molecular target: Protein-tyrosine kinase 6 (Homo sapiens, UniProt Q13882); assay: Inhibition of BRK
[6] = molecular target: Serine/threonine-protein kinase PLK3 (Homo sapiens, UniProt Q9H4B4); assay: Inhibition of PLK3
[7] = Inhibition of NIM
[8] = molecular target: Hepatocyte growth factor receptor (Homo sapiens, UniProt P08581); assay: Inhibition of MET
[9] = molecular target: MAP kinase-activated protein kinase 2 (Homo sapiens, UniProt P49137); assay: Inhibition of MAP-KAPK2
Aurora kinase B = Aurora kinase B (Homo sapiens, UniProt Q96GD4); assay: Inhibition of Aurora-B
K562 = assay: Antiproliferative activity against human K562 cells; assay type: functional, cell-based
MDA-MB-468 = assay: Antiproliferative activity against human MDA-MB-468 cells; assay type: functional, cell-based
[10] = Half life in Nu/Nu Balb Harlan mouse at 10 mg/kg, iv; assay type: ADME, organism-based; set-up: dose 10 mg/kg, route intravenous; conditions: in vivo
Outline: (§2)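 Male Balb Nu/Nu mice (Harlan) received a single 10 mg/kg intravenous dose, n = 3 animals per study. Vehicle was either trifluoroacetate salt in dextrose or free base in 50% PEG 400/glucosate, depending on compound. Parameters were reported as mean ± standard deviation.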

[11] = molecular target: Protein kinase C beta type (Homo sapiens, UniProt P05771); assay: Inhibition of PKCbeta
[12] = molecular target: Glycogen synthase kinase-3 beta (Homo sapiens, UniProt P49841); assay: Inhibition of GSK3-beta
Insulin receptor = Insulin receptor (Homo sapiens, UniProt P06213); assay: Inhibition of IR
[13] = Inhibition of SULU1
[14] = molecular target: Tyrosine-protein kinase ABL1 (Homo sapiens, UniProt P00519); assay: Inhibition of c-ABL
[15] = molecular target: RAC-alpha serine/threonine-protein kinase (Homo sapiens, UniProt P31749); assay: Inhibition of AKT1
[16] = molecular target: Cyclin-dependent kinase 2/cyclin A (Homo sapiens, UniProt P24941); assay: Inhibition of CDK2/cyclin A; assay type: protein-complex assay
[17] = molecular target: Cyclin-dependent kinase 5 activator 1 (Homo sapiens, UniProt Q15078); assay: Inhibition of CDK5/P25
[18] = molecular target: Receptor-type tyrosine-protein kinase FLT3 (Homo sapiens, UniProt P36888); assay: Inhibition of FLT3
A2780 [19] = assay: Induction of apoptosis in human A2780 cells assessed as PARP cleavage at 5 uM after 24 hrs by Western blotting analysis; assay type: functional, cell-based; outline: as §1
[20] = molecular target: Vascular endothelial growth factor receptor 2 (Homo sapiens, UniProt P35968); assay: Inhibition of VEGFR2
Caco-2 = assay: Apparent permeability across human Caco2 cells; assay type: ADME, cell-based
[21] = molecular target: Serine/threonine-protein kinase Nek6 (Homo sapiens, UniProt Q9HC98); assay: Inhibition of NEK6
[22] = molecular target: High affinity nerve growth factor receptor (Homo sapiens, UniProt P04629); assay: Inhibition of TRKA
A2780 [23] = assay: Cell cycle arrest in human A2780 cells assessed as increase of phospho Ser10 histone H3 level after 24 hrs by Western blotting analysis; assay type: functional, cell-based; outline: as §1
[24] = AUC (0 to infinity) in Nu/Nu Balb Harlan mouse at 10 mg/kg, po; assay type: ADME, organism-based; set-up: time infinity, dose 10 mg/kg, route oral; conditions: plasma
[25] = molecular target: Serine/threonine-protein kinase 26 (Homo sapiens, UniProt Q9P289); assay: Inhibition of MST4
[26] = molecular target: Cyclin-dependent kinase 2/cyclin E1 (Homo sapiens, UniProt P24941); assay: Inhibition of CDK2/cyclin E; assay type: protein-complex assay
[27] = molecular target: Cell division cycle 7-related protein kinase (Homo sapiens, UniProt O00311); assay: Inhibition of CDC7
[28] = molecular target: Cyclin-dependent kinase 4/cyclin D1 (Homo sapiens, UniProt P11802); assay: Inhibition of CDK4/cyclin D1; assay type: protein-complex assay
[29] = molecular target: Proto-oncogene tyrosine-protein kinase receptor Ret (Homo sapiens, UniProt P07949); assay: Inhibition of RET
[30] = Inhibition of PDGFR
[31] = molecular target: Mitogen-activated protein kinase 1 (Homo sapiens, UniProt P28482); assay: Inhibition of ERK2
[32] = Cmax in Nu/Nu Balb Harlan mouse at 10 mg/kg, po; assay type: ADME, organism-based; set-up: dose 10 mg/kg, route oral; conditions: in vivo
[33] = Solubility of the compound at pH 7; assay type: physicochemical; conditions: buffer
[34] = molecular target: cAMP-dependent protein kinase catalytic subunit alpha (Homo sapiens, UniProt P17612); assay: Inhibition of PKAalpha
HCT-116 = assay: Antiproliferative activity against human HCT116 cells; assay type: functional, cell-based
[35] = Volume of distribution at steady state in Nu/Nu Balb Harlan mouse at 10 mg/kg, iv; assay type: ADME, organism-based; set-up: dose 10 mg/kg, route intravenous; conditions: in vivo, read-out: Vdss
[36] = Clearance in Nu/Nu Balb Harlan mouse at 10 mg/kg, iv; assay type: ADME, organism-based; set-up: dose 10 mg/kg, route intravenous; conditions: in vivo; outline: as §2
[37] = molecular target: Cyclin-dependent kinase 1/cyclin B1 (Homo sapiens, UniProt P06493); assay: Inhibition of CDK1/cyclin B; assay type: protein-complex assay
MOLT-4 = assay: Antiproliferative activity against human MOLT4 cells; assay type: functional, cell-based
A-375 = assay: Antiproliferative activity against human A375 cells; assay type: functional, cell-based
[38] = molecular target: Epidermal growth factor receptor (Homo sapiens, UniProt P04626+P00533+Q15303+P21860); assay: Inhibition of EGFR1; assay type: protein assay
A2780 [39] = assay: Cell cycle arrest in human A2780 cells assessed as induction of phospho Thr199 nucleophosmin level after 24 hrs by Western blotting analysis; assay type: functional, cell-based; outline: as §1
LNCaP = assay: Antiproliferative activity against human LNCAP cells; assay type: functional, cell-based
[40] = molecular target: Serine/threonine-protein kinase PLK2 (Homo sapiens, UniProt Q9NYY3); assay: Inhibition of PLK2
[41] = molecular target: Tyrosine-protein kinase Lck (Homo sapiens, UniProt P06239); assay: Inhibition of LCK
[42] = molecular target: Mast/stem cell growth factor receptor Kit (Homo sapiens, UniProt P10721); assay: Inhibition of KIT
[43] = molecular target: Mitogen-activated protein kinase 14 (Homo sapiens, UniProt Q16539); assay: Inhibition of P38alpha
A2780 [44] = assay: Cell cycle arrest in human A2780 cells assessed as reduction of phospho Ser46 TCTP level at 0.05 to 5 uM after 1 hr by Western blotting analysis; assay type: functional, cell-based
Outline: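 A2780 cells got 1 h exposure at 0.05, 0.5 and 5 µM, with nocodazole-treated cells as comparator. Western blot was used to probe the PLK1 substrate marker pSer46 TCTP and the mitotic marker pSer10 histone H3.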

Glycogen synthase kinase-3 beta, sequence (P49841 whole entry): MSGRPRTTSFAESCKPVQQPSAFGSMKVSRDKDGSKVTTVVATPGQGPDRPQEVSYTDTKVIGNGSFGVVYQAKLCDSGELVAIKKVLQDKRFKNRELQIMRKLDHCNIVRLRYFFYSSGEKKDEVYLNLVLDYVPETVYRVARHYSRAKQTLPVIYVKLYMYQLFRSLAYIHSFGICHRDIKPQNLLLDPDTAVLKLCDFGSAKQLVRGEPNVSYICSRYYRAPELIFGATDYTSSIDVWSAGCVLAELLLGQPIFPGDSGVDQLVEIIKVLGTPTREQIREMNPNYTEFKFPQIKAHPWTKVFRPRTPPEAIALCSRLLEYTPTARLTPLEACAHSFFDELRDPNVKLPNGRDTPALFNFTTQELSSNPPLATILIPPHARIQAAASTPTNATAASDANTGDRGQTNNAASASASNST
Vascular endothelial growth factor receptor 2, sequence (P35968 whole entry): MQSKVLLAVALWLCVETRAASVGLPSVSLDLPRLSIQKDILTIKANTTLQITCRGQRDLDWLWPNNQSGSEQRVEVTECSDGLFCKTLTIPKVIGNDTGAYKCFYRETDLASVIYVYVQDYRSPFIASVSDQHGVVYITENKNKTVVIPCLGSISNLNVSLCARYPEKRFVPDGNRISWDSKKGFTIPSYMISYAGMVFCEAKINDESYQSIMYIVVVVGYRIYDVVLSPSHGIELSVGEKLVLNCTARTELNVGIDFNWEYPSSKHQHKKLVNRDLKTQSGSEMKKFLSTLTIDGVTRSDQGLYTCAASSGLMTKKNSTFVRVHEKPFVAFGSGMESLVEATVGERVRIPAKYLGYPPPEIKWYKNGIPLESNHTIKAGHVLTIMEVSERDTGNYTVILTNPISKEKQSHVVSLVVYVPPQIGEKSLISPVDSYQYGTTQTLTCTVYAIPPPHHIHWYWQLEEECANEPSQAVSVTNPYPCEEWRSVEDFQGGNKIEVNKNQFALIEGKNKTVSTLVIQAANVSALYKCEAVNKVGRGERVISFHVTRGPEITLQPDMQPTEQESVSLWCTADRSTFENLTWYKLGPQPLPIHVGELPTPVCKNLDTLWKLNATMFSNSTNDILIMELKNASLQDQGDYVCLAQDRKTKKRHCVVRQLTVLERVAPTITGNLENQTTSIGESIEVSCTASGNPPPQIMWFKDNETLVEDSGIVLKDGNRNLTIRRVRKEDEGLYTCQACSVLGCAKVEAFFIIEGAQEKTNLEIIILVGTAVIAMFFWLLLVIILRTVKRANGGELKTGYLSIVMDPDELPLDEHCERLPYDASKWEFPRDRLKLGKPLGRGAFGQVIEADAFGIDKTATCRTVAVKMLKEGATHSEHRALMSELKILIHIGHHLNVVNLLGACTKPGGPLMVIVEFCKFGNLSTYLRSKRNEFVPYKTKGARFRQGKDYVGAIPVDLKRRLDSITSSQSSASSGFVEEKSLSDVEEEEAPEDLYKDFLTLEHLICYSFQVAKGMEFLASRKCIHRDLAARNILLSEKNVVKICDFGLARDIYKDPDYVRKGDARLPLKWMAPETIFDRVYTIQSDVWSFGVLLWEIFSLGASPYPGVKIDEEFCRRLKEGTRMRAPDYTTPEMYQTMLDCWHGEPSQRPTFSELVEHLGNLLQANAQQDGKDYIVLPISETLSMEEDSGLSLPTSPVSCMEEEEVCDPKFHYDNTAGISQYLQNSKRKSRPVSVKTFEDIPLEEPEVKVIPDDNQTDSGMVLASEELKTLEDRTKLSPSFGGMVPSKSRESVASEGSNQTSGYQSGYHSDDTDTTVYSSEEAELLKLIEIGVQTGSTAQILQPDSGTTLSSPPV
MAP kinase-activated protein kinase 2, sequence (P49137 whole entry): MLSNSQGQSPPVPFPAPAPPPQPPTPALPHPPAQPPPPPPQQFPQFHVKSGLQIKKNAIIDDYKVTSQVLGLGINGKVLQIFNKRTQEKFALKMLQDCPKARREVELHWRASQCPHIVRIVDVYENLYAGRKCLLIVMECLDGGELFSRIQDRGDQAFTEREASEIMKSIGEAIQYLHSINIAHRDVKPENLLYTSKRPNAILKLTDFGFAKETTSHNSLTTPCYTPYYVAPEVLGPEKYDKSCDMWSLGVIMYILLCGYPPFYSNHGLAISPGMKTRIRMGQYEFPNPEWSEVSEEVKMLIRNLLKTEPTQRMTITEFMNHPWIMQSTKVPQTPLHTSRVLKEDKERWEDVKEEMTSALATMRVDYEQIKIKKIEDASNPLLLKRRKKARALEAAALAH
Mitogen-activated protein kinase 14, sequence (Q16539 whole entry): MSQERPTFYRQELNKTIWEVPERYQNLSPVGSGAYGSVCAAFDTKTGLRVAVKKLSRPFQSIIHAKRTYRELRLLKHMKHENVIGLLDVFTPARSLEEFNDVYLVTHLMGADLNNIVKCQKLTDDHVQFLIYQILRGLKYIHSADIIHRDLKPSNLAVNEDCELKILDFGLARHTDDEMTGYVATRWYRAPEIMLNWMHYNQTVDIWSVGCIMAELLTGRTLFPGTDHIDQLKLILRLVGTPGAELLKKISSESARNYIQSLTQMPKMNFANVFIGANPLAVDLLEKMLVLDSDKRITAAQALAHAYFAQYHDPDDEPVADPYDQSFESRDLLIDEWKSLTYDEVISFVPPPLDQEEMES
Receptor-type tyrosine-protein kinase FLT3, sequence (P36888 whole entry): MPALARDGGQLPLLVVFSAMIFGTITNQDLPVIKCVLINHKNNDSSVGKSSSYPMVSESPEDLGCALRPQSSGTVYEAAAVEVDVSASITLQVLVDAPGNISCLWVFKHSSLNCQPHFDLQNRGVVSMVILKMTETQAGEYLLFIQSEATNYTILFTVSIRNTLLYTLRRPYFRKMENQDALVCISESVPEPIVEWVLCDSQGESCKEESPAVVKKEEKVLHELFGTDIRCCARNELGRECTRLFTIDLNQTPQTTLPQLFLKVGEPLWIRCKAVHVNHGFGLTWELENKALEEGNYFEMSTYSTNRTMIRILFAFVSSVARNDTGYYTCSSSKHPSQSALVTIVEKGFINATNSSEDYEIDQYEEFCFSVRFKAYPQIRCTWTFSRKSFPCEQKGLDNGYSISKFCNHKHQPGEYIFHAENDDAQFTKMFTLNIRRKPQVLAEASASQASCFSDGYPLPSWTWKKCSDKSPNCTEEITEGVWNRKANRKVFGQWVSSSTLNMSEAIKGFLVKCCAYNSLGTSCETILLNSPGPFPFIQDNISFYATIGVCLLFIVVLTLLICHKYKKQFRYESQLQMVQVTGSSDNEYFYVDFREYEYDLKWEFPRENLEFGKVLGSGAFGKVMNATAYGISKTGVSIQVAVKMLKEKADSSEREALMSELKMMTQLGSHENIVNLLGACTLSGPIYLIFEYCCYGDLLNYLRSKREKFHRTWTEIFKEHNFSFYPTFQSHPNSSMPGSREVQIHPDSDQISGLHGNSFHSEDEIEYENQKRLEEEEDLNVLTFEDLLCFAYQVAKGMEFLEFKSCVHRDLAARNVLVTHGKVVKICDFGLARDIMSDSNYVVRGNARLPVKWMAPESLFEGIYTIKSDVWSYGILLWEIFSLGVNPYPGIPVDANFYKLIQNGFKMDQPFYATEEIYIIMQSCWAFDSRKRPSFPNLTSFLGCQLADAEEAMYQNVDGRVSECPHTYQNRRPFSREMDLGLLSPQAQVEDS
Serine/threonine-protein kinase Nek6, sequence (Q9HC98 whole entry): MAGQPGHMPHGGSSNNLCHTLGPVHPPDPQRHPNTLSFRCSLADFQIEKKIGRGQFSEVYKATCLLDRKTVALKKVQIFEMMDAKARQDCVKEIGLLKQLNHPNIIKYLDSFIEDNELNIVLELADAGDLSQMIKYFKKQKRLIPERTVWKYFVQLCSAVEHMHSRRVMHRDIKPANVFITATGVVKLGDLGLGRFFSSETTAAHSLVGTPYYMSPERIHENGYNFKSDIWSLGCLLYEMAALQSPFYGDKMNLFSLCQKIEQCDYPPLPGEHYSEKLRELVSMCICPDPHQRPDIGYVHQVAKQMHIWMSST
Serine/threonine-protein kinase PLK3, sequence (Q9H4B4 whole entry): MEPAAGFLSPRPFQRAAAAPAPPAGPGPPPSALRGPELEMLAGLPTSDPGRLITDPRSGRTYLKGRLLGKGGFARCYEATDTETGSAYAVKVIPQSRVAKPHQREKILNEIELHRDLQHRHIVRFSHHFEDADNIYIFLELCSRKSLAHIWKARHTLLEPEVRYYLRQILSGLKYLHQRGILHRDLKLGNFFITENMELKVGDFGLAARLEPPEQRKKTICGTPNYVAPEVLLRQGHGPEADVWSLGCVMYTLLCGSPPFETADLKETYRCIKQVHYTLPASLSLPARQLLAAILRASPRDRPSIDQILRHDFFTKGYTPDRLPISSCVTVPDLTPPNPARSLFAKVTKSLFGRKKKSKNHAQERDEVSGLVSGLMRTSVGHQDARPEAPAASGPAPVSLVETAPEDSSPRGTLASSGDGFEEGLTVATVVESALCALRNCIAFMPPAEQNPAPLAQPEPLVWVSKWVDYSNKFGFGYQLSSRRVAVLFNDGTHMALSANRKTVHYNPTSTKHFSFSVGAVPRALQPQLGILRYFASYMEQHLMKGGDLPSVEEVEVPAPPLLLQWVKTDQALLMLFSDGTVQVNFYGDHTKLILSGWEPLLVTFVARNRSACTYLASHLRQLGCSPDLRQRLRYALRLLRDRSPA
Cyclin-dependent kinase 5 activator 1, sequence (Q15078 whole entry): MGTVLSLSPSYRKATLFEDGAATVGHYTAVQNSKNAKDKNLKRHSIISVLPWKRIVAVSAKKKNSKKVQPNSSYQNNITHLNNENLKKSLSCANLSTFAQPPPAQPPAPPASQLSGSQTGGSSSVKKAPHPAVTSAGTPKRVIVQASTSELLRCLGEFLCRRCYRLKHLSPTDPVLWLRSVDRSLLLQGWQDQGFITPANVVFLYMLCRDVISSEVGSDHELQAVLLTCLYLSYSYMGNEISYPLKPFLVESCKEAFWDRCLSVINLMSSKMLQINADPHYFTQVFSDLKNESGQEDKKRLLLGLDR

Which Papp [1] does the source give for `CN1CCN(c2ccc(OC(F)(F)F)c(Nc3nccc(-c4cc5c(n4C)CCNC5=O)n3)c2)CC1` here?
The Papp was 5.79 ×10⁻⁶ cm/s.

What about the IC50 [2] of the same molecule?
The IC50 was 0.053 µM.

What about the Activity (A2780 [3]) of the same molecule?
The Activity was “Active”.

What about the half-life [4] of the same molecule?
The half-life was 84 min.

And the IC50 [5]?
Its IC50 is greater than 10 µM.

What about the IC50 [6] of the same molecule?
Its IC50 is greater than 10 µM.

What about the IC50 [7] of the same molecule?
Its IC50 is greater than 10 µM.

What about the IC50 [8] of the same molecule?
The IC50 was greater than 10 µM.

What about the IC50 [9] of the same molecule?
Its IC50 is greater than 10 µM.

And the IC50 (Aurora kinase B)?
The IC50 was greater than 10 µM.

And the IC50 (K562)?
The IC50 was 0.06 µM.

What about the IC50 (MDA-MB-468) of the same molecule?
The IC50 was 0.041 µM.

What about the half-life [10] of the same molecule?
Its half-life is 31.2 min.

What about the IC50 [11] of the same molecule?
The IC50 was greater than 10 µM.

And the IC50 [12]?
The IC50 was greater than 10 µM.

And the IC50 (Insulin receptor)?
Its IC50 is greater than 10 µM.

What about the IC50 [13] of the same molecule?
Its IC50 is greater than 10 µM.

What about the IC50 [14] of the same molecule?
The IC50 was greater than 10 µM.

What about the IC50 [15] of the same molecule?
Its IC50 is greater than 10 µM.

And the IC50 [16]?
The IC50 was greater than 10 µM.

What about the IC50 [17] of the same molecule?
The IC50 was greater than 10 µM.

What about the IC50 [18] of the same molecule?
The IC50 was 0.659 µM.

And the Activity (A2780 [19])?
The Activity was “Active”.

What about the IC50 [20] of the same molecule?
Its IC50 is greater than 10 µM.

And the Papp (Caco-2)?
The Papp was “permeable”.

What about the IC50 [21] of the same molecule?
The IC50 was greater than 10 µM.

What about the IC50 [22] of the same molecule?
The IC50 was greater than 10 µM.

What about the Activity (A2780 [23]) of the same molecule?
Its Activity is “Dose-dependent effect”.

And the AUC(0-inf) [24]?
The AUC(0-inf) was 2.38 µM·h.

And the IC50 [25]?
The IC50 was greater than 10 µM.

And the IC50 [26]?
The IC50 was greater than 10 µM.

And the IC50 [27]?
Its IC50 is greater than 10 µM.

What about the IC50 [28] of the same molecule?
The IC50 was greater than 10 µM.

And the IC50 [29]?
The IC50 was greater than 10 µM.

What about the IC50 [30] of the same molecule?
Its IC50 is greater than 10 µM.

And the IC50 [31]?
Its IC50 is greater than 10 µM.

And the Cmax [32]?
The Cmax was 760 nM.

And the solubility [33]?
Its solubility is 163 µM (≈ 81.7 µg/mL).

And the IC50 [34]?
The IC50 was greater than 10 µM.

What about the IC50 (HCT-116) of the same molecule?
The IC50 was 0.032 µM.

And the Vd [35]?
The Vd was 2.49 L/kg.

And the clearance [36]?
Its clearance is 66.4 mL/min/kg.

What about the IC50 [37] of the same molecule?
The IC50 was greater than 10 µM.

And the IC50 (MOLT-4)?
Its IC50 is 0.017 µM.

And the IC50 (A-375)?
Its IC50 is 0.027 µM.

What about the IC50 [38] of the same molecule?
The IC50 was greater than 10 µM.

What about the Activity (A2780 [39]) of the same molecule?
The Activity was “Dose-dependent effect”.

And the IC50 (LNCaP)?
Its IC50 is 0.026 µM.

What about the IC50 [40] of the same molecule?
Its IC50 is greater than 10 µM.

What about the IC50 [41] of the same molecule?
Its IC50 is greater than 10 µM.

And the IC50 [42]?
Its IC50 is greater than 10 µM.

What about the IC50 [43] of the same molecule?
Its IC50 is greater than 10 µM.

And the Activity (A2780 [44])?
Its Activity is “Active”.
